Positions of bridges follow the written chain, without caps; N, C: chain ends. Non-standard residues stand in square brackets, D forms with d. Residues, ends and D or L forms follow the SMILES beside them. Nle = CCCC[C@H](N)C(=O)O
Experiments:
[1] = Displacement of [3H]BK from bradykinin receptor in rat brain membranes at pH 6.8 after 2 hrs by liquid scintillation counting method; type: cell membranes, Membrane
In short: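 Competitive binding of [3H]BK to rat brain membranes at pH 6.8. Non-specific binding was defined with 10 μM kallidin. IC50 values were obtained by nonlinear least-squares regression of data from at least two independent experiments run in duplicate, and were also reported as logarithmic values.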

[2] = Half life in rat plasma by RP-HPLC method; type: ADME, cell-free
In short: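 Peptide incubated in rat plasma at 37 °C and sampled at 1, 2, 4 and 8 h. Quenched samples were analysed by RP-HPLC. Half-life was calculated as t1/2 = 0.693/b, where b is the slope of the linear fit.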

[3] = Displacement of [3H]DALKD from bradykinin receptor in rat brain membranes at pH 6.8 after 2 hrs by liquid scintillation counting method; type: cell membranes, Membrane

| SMILES | IC50 [1] [µM] | pIC50 [1] | half-life [2] [h] | IC50 [3] [µM] | pIC50 [3] |
| --- | --- | --- | --- | --- | --- |
| CC[C@H](C)[C@@H]1NC(=O)[C@H](CCCNC(=N)N)NC(=O)[C@H](CC(C)C)NC(=O)[C@H](Cc2ccccc2)NC(=O)CC[C@@H](C(=O)N[C@@H](CCCCN)C(=O)O)NC(=O)[C@H](CCCNC(=N)N)NC1=O (FLRIREK-OH; lactam N-6) | 0.191 | 6.72 | 5.5 |  |  |
| CCCC[C@H](NC(=O)[C@H](CCCCN)NC(=O)[C@@H]1CCCN1C(=O)[C@H](CCCCN)NC(=O)[C@@H](N)CCCC)C(=O)N[C@@H](CCCCN)C(=O)O (H-[Nle]KPK[Nle]K-OH) |  |  |  | 0.078 | 7.11 |
| CC[C@H](C)[C@@H]1NC(=O)[C@H](CCCNC(=N)N)NC(=O)[C@H](CC(C)C)NC(=O)[C@H](CCCCN)NC(=O)CC[C@@H](C(=O)N[C@@H](CCCCN)C(=O)O)NC(=O)[C@H](CCCNC(=N)N)NC1=O (KLRIREK-OH; lactam N-6) | 0.302 | 6.52 |  |  |  |
| CC[C@H](C)[C@@H]1NC(=O)[C@H](CCCNC(=N)N)NC(=O)[C@H](CC(C)C)NC(=O)CC[C@@H](C(=O)N[C@@H](CCCCN)C(=O)O)NC(=O)[C@H](CCCNC(=N)N)NC1=O (LRIREK-OH; lactam N-5) | 1.51 | 5.82 |  |  |  |

— ChEMBL document CHEMBL3864141, “Cyclic non-opioid dynorphin A analogues for the bradykinin receptors” (Bioorg Med Chem Lett, 2016)
